Assay outcomes from PubChem.
CHRM4 agonist = human M4 muscarinic receptor agonists, primary screen, CHO-K1 cells, Fluo-8 calcium fluorescence; CHO-K1 hM4/Gqi5; vehicle 0%, full acetylcholine response 100%; activation, % at 3 µM; actives 0.14% (n = 360,000); AID 624127, 2012;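 active = activation above the run mean over all test wells plus 3 SD, cut at about 32% in these data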;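 also: peak over basal fluorescence ratio per well then scaled between controls; 0% = DMSO wells and 100% = acetylcholine at EC100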
M4 PAM = human M4 muscarinic receptor positive allosteric modulators, primary screen, CHO-K1 cells, Fluo-8 calcium fluorescence; actives 0.4% (n = 360,000); activation, % at 3 µM; AID 624126, 2012; Muscarinic acetylcholine receptor M4 (Homo sapiens), P08173; CHO-K1 hM4/Gqi5, ACh EC20; 0% = ACh EC20, 100% = maximal ACh;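 active = activation above its plate's cutoff, the mean activation of sample wells plus 3 SD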
M4 antag = human M4 muscarinic receptor antagonists, primary screen, CHO cells, Fluo-8 calcium fluorescence; CHO-hM4 cells, ACh EC80; actives 0.73% (n = 360,000); Muscarinic acetylcholine receptor M4 (Homo sapiens), P08173; AID 624125, 2012; inhibition, % at 3 µM;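 active = inhibition above its plate's cutoff, the mean inhibition of sample wells plus 3 SD, cut at about 27% in these data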;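 also: 0% = acetylcholine EC80 with DMSO and 100% = DMSO without agonist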
M5 antag = human M5 muscarinic receptor antagonists, primary screen, CHO cells, Fluo-8 calcium fluorescence. Muscarinic acetylcholine receptor M5 (Homo sapiens), P08912. CHO-hM5 cells, ACh EC80. inhibition, % at 3 µM. actives 0.59% (n = 360,000);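 active = inhibition above a per-plate cutoff, the mean of that plate's test compounds plus 3 SD, cut at about 27% in these data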;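 also: 0% = acetylcholine EC80 with DMSO and 100% = DMSO without agonist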
Target sequence (P08912 whole entry, looked up): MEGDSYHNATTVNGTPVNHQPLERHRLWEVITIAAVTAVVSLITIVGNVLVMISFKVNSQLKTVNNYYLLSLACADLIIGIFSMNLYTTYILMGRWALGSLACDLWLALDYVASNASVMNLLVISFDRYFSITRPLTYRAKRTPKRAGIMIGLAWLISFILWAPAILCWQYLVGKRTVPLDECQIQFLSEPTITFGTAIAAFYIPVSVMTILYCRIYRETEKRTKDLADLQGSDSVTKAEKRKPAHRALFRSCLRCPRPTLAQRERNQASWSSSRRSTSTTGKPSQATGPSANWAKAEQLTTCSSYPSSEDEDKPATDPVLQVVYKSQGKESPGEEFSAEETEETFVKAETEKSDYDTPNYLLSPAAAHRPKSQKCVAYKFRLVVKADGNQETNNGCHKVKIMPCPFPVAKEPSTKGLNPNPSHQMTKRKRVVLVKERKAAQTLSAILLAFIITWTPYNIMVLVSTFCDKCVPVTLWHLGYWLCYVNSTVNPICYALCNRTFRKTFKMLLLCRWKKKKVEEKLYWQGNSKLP
M5 ag = human M5 muscarinic receptor agonists, primary screen, CHO-K1 cells, Fluo-8 calcium fluorescence. Muscarinic acetylcholine receptor M5 (Homo sapiens), P08912. CHO-K1 hM5 cells; 0% DMSO wells, 100% maximal acetylcholine response. activation, % at 3 µM. actives 0.19% (n = 360,000);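 active = activation above the run's mean over test compounds plus 3 SD, cut at about 23% in these data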;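 also: signal is peak over basal fluorescence ratio across the kinetic read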
M5 PAM = human M5 muscarinic receptor positive allosteric modulators, primary screen, CHO-K1 cells, Fluo-8 calcium fluorescence | Muscarinic acetylcholine receptor M5 (Homo sapiens), P08912 | CHO-K1 hM5, ACh EC20 PAM; 0% = ACh EC20, 100% = ACh EC100 | activation, % at 3 µM | actives 0.3% (n = 360,000);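 active = activation above the run cutoff, the mean activation of all test compounds plus 3 SD, cut at about 18% in these data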
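Probe or stimulus: acetylcholine, EC20 level; Assay system: human M5 receptor in CHO-K1 cells; Schedule: compound preincubation 140 s before EC20 acetylcholine addition; Technique: intracellular calcium via Fluo-8 fluorescence; Dosing: single-point, 3 µM nominal; Read-out basis: percent activation from peak-over-basal fluorescence ratio, scaled EC20-to-EC100 acetylcholine; Repeats: one well per compound, no replicates.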
Active calls of the source: *; ! = not confirmed by another sample. Rows were chosen to be rich in hits. Some 1.8% of all compounds tested hit in one or more screens of this group.

SMILES	CHRM4 agonist	M4 PAM	M4 antag	M5 antag	M5 ag	M5 PAM
COc1ccc(CS(=O)(=O)CC(C)(O)c2ccccc2)cc1 (stereo not given)	1	7	5	3	-5	5
CC1(C(=O)Nc2ccc3ccccc3c2)CCC(=O)N1CCc1c[nH]c2ccccc12 (stereo not given)	17	-7	12	13	10	-6
CCC(=O)N(C)C[C@H]1Oc2cc(-c3ccccc3F)ccc2S(=O)(=O)N([C@H](C)CO)C[C@H]1C	5	-4	8	0	2	5
Cc1nc2nc(SCC(=O)NCCCN3CCCCCC3)nn2c(C)c1Cc1ccccc1	0	-21	38*	8	-8	-6
CCOC(=O)C1CCN(C(C)=C2C(=O)c3ccccc3C2=O)CC1	-1	17*	7	-2	3	4
COc1ccccc1CN1C[C@@H]2C[C@@H](c3ccc(Cl)cc3)N3CCC[C@@]23C1=O	1	-14	19	2	-10	0
CCC1NC(=O)c2cccnc2-n2c1nc1ccc(OC)cc1c2=O (stereo not given)	1	-1	3	17	0	-4
OCC1(Cc2ccccc2)CCN(Cc2ccc(-c3ccco3)cc2)CC1	2	-20	30*	12	-14	-8
Cc1sc(NC(=O)c2cccs2)c(C(N)=O)c1C	1	18*	-1	-3	0	4
Cc1cc(C)c(C)c(S(=O)(=O)N2CCC(C(=O)NCCCN3CCCC3=O)CC2)c1C	4	19	-15	-1	0	1
Cc1cccc(OCc2nnc3n2CCCCC3)c1	1	4	7	31*	3	36*
CC1CCCCN1CCCNC(=O)C1CCCN(c2ncnc3c2nc2n3CCCCC2)C1 (stereo not given)	1	-13	12	-1	-10	1
Cc1ccc2c(c1C)NC(=O)C21N2CCCC2C(C(=O)c2ccc3ccccc3c2)C12C(=O)Nc1ccccc12 (stereo not given)	0	11	3	6	8	19*
O=NN(C(=O)NCc1cccnc1)C1CCCCC1	1	-2	3	-2	2	0
CN(C)c1ccc(C=c2c3ccccc3n3c2c2ccccc2[n+]3C)cc1	4	-8	33*	22	-7	-9
O=C(O)c1ccccc1-c1ccccc1C(=O)Nc1ccc2c(c1)C(O)c1ccccc1-2 (stereo not given)	0	0	-3	-5	0	1
CN(Cc1ccccc1)C(=O)[C@@H]1CCCN1C(=O)[C@@H]1CCCN1C(=O)c1ccccc1	1	16	-11	-5	2	-1
c1cc(SC2CCCCC2)cc(-c2nc3cnccn3c2NC2CCCCC2)c1	2	0	9	8	6	7
COc1ccccc1-c1ccc(/C=C2\C=CC(=O)O2)o1	24	-15	8	27*	70*	-24
NC(=O)C1CCN(CC(=O)NC(=O)NC2CCCC2)CC1	2	20*	-6	9	-1	-1
O=C(Nc1cccc(NC(=O)c2ccccc2Cl)c1)c1ccco1	8	0	-9	-2	-1	-2
O=C(NCCc1ccccc1)c1ccc(-c2cccnc2)c2ccoc12	9	-2	-11	9	1	-6
O=C(c1cc(COc2c(F)cccc2F)on1)N(Cc1ccccc1)CC1CC1	1	-4	-5	7	-6	-5
CC(C)N(C(=O)C(=O)c1cccn1-c1ccccc1C#N)C(C)C	1	17*	1	-14	-2	16
Fc1ccc(C2=CC(c3ccc(Br)o3)n3ncnc3N2)cc1 (stereo not given)	3	-7	2	0	3	-6
SMILES	CHRM4 agonist	M4 PAM	M4 antag	M5 antag	M5 ag	M5 PAM
CCC(=O)c1ccc(OCC(O)CN2CCN(C(c3ccccc3)c3ccccc3)CC2)cc1 (stereo not given)	1	-14	44*	16	-6	-28
Cc1ccc(OCc2nc(-c3ccc(-n4cccc4)cc3)no2)cc1C	-1	3	-12	9	0	-2
COc1cc(C2C=C(c3cccs3)Nc3ncnn32)cc(OC)c1OC (stereo not given)	34*	-14	10	16	19	-9
O=C1/C(=C\c2cc([N+](=O)[O-])ccc2O)SC(=S)N1Cc1ccc(Cl)cc1	17	-23	30*	28*	16	-11
O=C(NCc1cccnc1)/C(=C/c1ccc(-c2ccc(Cl)cc2)o1)S(=O)(=O)c1ccccc1	9	-20	28*	-1	3	-3
O=C(NC(C(=O)c1ccccc1)c1ccccc1)c1ccccc1 (stereo not given)	12	-6	0	18	-6	-7
COc1cc(-c2noc(C3CCCN(C(=O)c4ccccc4)C3)n2)cc(OC)c1OC (stereo not given)	0	14*	-11	-22	7	-1
COc1ccccc1CNc1ccc([N+](=O)[O-])cc1C	13	-12	3	33*	-5	-15
Cc1[nH]n(-c2ccccc2)c(=O)c1/C=N/NC(=O)c1ccc(O)cc1O	-2	2	-1	13	-3	-5
COc1ccc(NS(=O)(=O)c2ccc(C(=O)N3CCCCCC3)cc2)cc1	23	-6	-7	11	24*	-30
COc1ccc(N=Cc2oc3ccc4ccccc4c3c2O)cc1	5	-6	0	19	47*	-20
Cc1ccc(C(=O)Nc2cccc(C(=O)NCc3ccccc3)c2)o1	4	-1	27*	12	-4	-6
CCOc1cc(-c2noc(CCC(=O)NCC3CCCO3)n2)ccc1OC (stereo not given)	1	1	0	-2	-3	-4
O=C(CCc1nnc(-c2ccccc2)o1)c1ccc(Cl)cc1	2	33*	13	6	0	8
COc1ccc(NS(=O)(=O)c2cccc(C(=O)OCC(=O)Nc3cc(C)on3)c2)cc1	5	8	9	0	5	-5
CCOc1ccc(C)cc1S(=O)(=O)n1cnc2ccccc21	-1	-3	-7	5	2	-1
